Data reported in ChEMBL document CHEMBL4138133, “2,3-Dihydro-3β-methoxy Withaferin-A Protects Normal Cells against Stress: Molecular Evidence of Its Potent Cytoprotective Activity” (J Nat Prod, 2017).
The source made the active and inactive calls. No cut-off for these calls is given here.

Experiments:
[1] = biological target: RAC-alpha serine/threonine-protein kinase (Homo sapiens) (UniProt P31749); test: Induction of AKT-mediated beta-catenin expression level in H2O2 treated human TIG3 cells at 0.3 uM pretreated with H2O2 for 2 hrs followed by compound addition by immunoblot analysis
Chain of RAC-alpha serine/threonine-protein kinase (Homo sapiens) (P31749 whole entry): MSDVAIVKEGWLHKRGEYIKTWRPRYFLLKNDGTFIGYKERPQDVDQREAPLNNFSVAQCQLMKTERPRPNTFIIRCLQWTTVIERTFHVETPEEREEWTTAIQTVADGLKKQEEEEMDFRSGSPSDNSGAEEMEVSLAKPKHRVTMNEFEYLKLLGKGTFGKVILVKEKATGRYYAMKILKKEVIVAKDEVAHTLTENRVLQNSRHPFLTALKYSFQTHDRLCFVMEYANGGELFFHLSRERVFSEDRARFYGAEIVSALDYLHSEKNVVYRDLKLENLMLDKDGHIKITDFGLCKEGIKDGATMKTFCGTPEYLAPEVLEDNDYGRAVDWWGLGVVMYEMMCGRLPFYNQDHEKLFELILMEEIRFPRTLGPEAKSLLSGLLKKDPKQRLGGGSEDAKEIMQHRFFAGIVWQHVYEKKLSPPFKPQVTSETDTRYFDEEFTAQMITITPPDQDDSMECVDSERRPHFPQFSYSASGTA
Outline: (§1)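 TIG-3 cells stressed with H2O2 (500 μM, 2 h), then recovered in medium containing 0.3 or 0.6 μM compound. Lysed in NP40 buffer; 10−20 μg protein immunoblotted for pAkt Ser473, p-p38 Thr180/Tyr182, p-p44/42 Thr202/Tyr204, β-catenin, survivin, Bcl-2 or full-length PARP-1. Triplicate experiments.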

[2] = tested on: TIG-3; test: Cytoprotective activity against UV irradiation-induced stress in human TIG3 cells assessed as decrease in CARF level irradiated with 50 mJ/cm2 of UV radiations followed by compound addition by immuno fluorescence staining based assay; format: functional, cell-based
[3] = tested on: TIG-3; test: Decrease in Nrf2 expression level in human TIG3 cells at 0.3 to 3 uM by immunoblot analysis; format: ADME, cell-based; conditions: tig-3, 3 µM
Outline: (§2)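 TIG-3 cells treated with compound, lysed in NP40 buffer (centrifuged 20 min, 4 °C); 10−20 μg protein immunoblotted for indicated proteins; band quantitation from three independent experiments, Student's t or Mann−Whitney test.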

[4] = tested on: TIG-3; test: Induction of oxidative stress in human TIG3 cells assessed as increase in p53 expression level at 0.6 uM by immunoblot analysis; format: cell-based; conditions: tig-3, 0.6 µM; outline: as §2
[5] = tested on: TIG-3; test: Induction of oxidative stress against human TIG3 cells assessed as increase in CARF mRNA levels by RT-PCR analysis; format: cell-based
Outline: (§3)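 Total RNA from treated TIG-3 cells; cDNA from 2 μg RNA; PCR 95 °C 10 min, 30 cycles (95 °C 45 s, 58 °C 1 min, 72 °C 45 s), 72 °C 10 min; products on 0.8% agarose, band densitometry; three independent experiments.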

[6] = tested on: TIG-3; test: Cytotoxicity against human TIG3 cells assessed as inhibition of colony formation at 0.1 to 0.3 uM by crystal violet staining based assay; format: cell-based; conditions: tig-3, 0.3 µM
Outline: (§4)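 Cells seeded at 500 per well and grown about 2 weeks in compound-supplemented medium, with medium changed every fourth day. Colonies fixed, stained and counted. Triplicate; Student's t test.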

[7] = tested on: TIG-3; test: Induction of apoptosis in human TIG3 cells assessed as decrease in Bcl2 levels at 0.3 to 3 uM by immunoblot analysis; format: cell-based; conditions: tig-3, 3 µM
Outline: (§5)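 TIG-3 cells treated with compound without added stress. Lysed in NP40 buffer; 10−20 μg protein immunoblotted for Bcl-2 and Bax. Band intensities quantified from three independent sets.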

[8] = tested on: TIG-3; test: Cytoprotective activity against H2O2-induced oxidative stress in human TIG3 cells assessed as increase in full length PARP level at 0.3 uM pretreated with H2O2 for 2 hrs followed by compound addition by immunoblot analysis; format: functional, cell-based; outline: as §1
[9] = tested on: TIG-3; test: Induction of apoptosis in human TIG3 cells assessed as increase in Bax levels at 0.3 to 3 uM by immunoblot analysis; format: cell-based; conditions: tig-3, 3 µM; outline: as §5
[10] = tested on: TIG-3; test: Cytoprotective activity against UV irradiation-induced stress in human TIG3 cells assessed as decrease in p53 level irradiated with 50 mJ/cm2 of UV radiations followed by compound addition by immuno fluorescence staining based assay; format: functional, cell-based
[11] = biological target: MAP kinase p38 (Homo sapiens) (UniProt O15264+Q15759+Q16539+P53778); test: Induction of p38 MAPK phosphorylation at Thr180/Tyr182 residues in H2O2 treated human TIG3 cells at 0.3 uM pretreated with H2O2 for 2 hrs followed by compound addition by immunoblot analysis; outline: as §1
[12] = tested on: TIG-3; test: Cytotoxicity against human TIG3 cells assessed as induction of senescence at 64 population doubling at 0.1 uM; format: cell-based; conditions: tig-3, 0.1 µM
[13] = tested on: TIG-3; test: Cytoprotective activity against H2O2-induced oxidative stress in human TIG3 cells assessed as decrease in p53 level pretreated with H2O2 for 2 hrs followed by compound addition by immuno fluorescence staining based assay; format: functional, cell-based
[14] = tested on: TIG-3; test: Induction of oxidative stress in human TIG3 cells assessed as increase in GADD45alpha mRNA levels by RT-PCR analysis; format: cell-based; outline: as §3
[15] = tested on: TIG-3; test: Cytoprotective activity against H2O2-induced oxidative stress in human TIG3 cells assessed as decrease in CARF level pretreated with H2O2 for 2 hrs followed by compound addition by immuno fluorescence staining based assay; format: functional, cell-based
[16] = tested on: TIG-3; test: Cytotoxicity against human TIG3 cells assessed as cell death at 1 uM after 48 hrs relative to control; format: cell-based; conditions: tig-3, 48 h
Outline: (§6)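 Normal human fibroblasts (TIG-3, WI38) exposed to serially increasing compound concentrations (0.15 to 50 μM) for 48 or 72 h. Viability scored against untreated control. Triplicate experiments.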

[17] = organism: Homo sapiens; test: Induction of AKT/p38/p44 MAPK-mediated survivin expression level in H2O2 treated human TIG3 cells at 0.3 uM pretreated with H2O2 for 2 hrs followed by compound addition by immunoblot analysis; outline: as §1
[18] = biological target: RAC-alpha serine/threonine-protein kinase (Homo sapiens) (UniProt P31749); test: Induction of Akt phosphorylation at Ser473 residues in H2O2 treated human TIG3 cells at 0.3 uM pretreated with H2O2 for 2 hrs followed by compound addition by immunoblot analysis; outline: as §1
[19] = tested on: TIG-3; test: Cytotoxicity against human TIG3 cells assessed as cell death at 0.6 uM; format: cell-based; conditions: tig-3, 0.6 µM
Outline: (§7)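 Phase-contrast microscopy of morphology of control and treated normal human TIG-3 fibroblasts.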

[20] = tested on: TIG-3; test: Decrease in keap1 expression level in human TIG3 cells at 0.3 to 3 uM by immunoblot analysis; format: ADME, cell-based; conditions: tig-3, 3 µM; outline: as §2
[21] = biological target: Mitogen-activated protein kinase 1 (Homo sapiens) (UniProt P28482); test: Induction of ERK2 phosphorylation at Tyr204 residues in H2O2 treated human TIG3 cells at 0.3 uM pretreated with H2O2 for 2 hrs followed by compound addition by immunoblot analysis; outline: as §1
Chain of Mitogen-activated protein kinase 1 (Homo sapiens) (P28482 whole entry): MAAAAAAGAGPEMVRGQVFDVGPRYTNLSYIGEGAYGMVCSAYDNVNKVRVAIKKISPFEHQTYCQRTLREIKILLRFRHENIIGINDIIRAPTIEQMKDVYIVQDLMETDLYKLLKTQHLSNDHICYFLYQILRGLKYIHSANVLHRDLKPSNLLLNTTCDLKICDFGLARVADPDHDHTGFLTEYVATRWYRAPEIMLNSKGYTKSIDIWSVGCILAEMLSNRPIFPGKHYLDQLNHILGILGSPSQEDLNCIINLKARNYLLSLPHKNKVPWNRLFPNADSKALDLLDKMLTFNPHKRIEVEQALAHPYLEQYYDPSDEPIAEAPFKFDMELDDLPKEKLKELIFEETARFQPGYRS

[22] = tested on: WI-38; test: Cytotoxicity against human WI38 cells assessed as cell death at 1 uM after 48 hrs relative to control; format: cell-based; conditions: wi-38, 48 h; outline: as §6
[23] = biological target: Mitogen-activated protein kinase 3 (Homo sapiens) (UniProt P27361); test: Induction of ERK1 phosphorylation at Thr202 residues in H2O2 treated human TIG3 cells at 0.3 uM pretreated with H2O2 for 2 hrs followed by compound addition by immunoblot analysis; outline: as §1
Chain of Mitogen-activated protein kinase 3 (Homo sapiens) (P27361 whole entry): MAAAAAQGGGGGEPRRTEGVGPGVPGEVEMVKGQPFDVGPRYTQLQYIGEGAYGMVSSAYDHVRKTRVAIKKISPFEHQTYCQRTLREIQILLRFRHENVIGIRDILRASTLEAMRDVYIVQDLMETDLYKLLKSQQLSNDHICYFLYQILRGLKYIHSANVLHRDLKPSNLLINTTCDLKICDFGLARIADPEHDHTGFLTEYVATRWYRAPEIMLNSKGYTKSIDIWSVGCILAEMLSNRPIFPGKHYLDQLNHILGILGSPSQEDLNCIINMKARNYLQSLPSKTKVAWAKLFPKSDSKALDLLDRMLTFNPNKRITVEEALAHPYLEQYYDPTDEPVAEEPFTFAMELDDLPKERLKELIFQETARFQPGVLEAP

[24] = tested on: TIG-3; test: Cytotoxicity against human TIG3 cells assessed as induction of morphological changes at 0.3 to 1.5 uM after 48 hrs by phase contrast microscopy; format: cell-based; conditions: tig-3, 48 h; outline: as §7
[25] = tested on: TIG-3; test: Effect on mortalin expression level in human TIG3 cells at 0.3 to 3 uM by immuno fluorescence analysis; format: ADME, cell-based; conditions: tig-3, 3 µM
Outline: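 Methanol-fixed (chilled absolute methanol) TIG-3 fibroblasts treated with Wi-A or 3βmWi-A; immunofluorescence staining with antibodies, imaged by epifluorescence microscopy; signal quantitated from three independent experiments.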

[26] = tested on: TIG-3; test: Cytoprotective activity against H2O2-induced oxidative stress in human TIG3 cells assessed as increase in Bcl2 level at 0.3 uM pretreated with H2O2 for 2 hrs followed by compound addition by immunoblot analysis; format: functional, cell-based; outline: as §1
[27] = tested on: TIG-3; test: Cytotoxicity against human TIG3 cells assessed as decrease in ROS generation at 1.5 to 3 uM after 48 hrs; format: cell-based; conditions: tig-3, 48 h
[28] = tested on: WI-38; test: Cytotoxicity against human WI38 cells assessed as inhibition of colony formation at 0.1 to 0.3 uM by crystal violet staining based assay; format: cell-based; conditions: wi-38, 0.3 µM; outline: as §4
[29] = tested on: TIG-3; test: Induction of oxidative stress in human TIG3 cells assessed as increase in CARF expression level at 0.6 uM by immunoblot analysis; format: cell-based; conditions: tig-3, 0.6 µM; outline: as §2
[30] = tested on: TIG-3; test: Cytoprotective activity against H2O2-induced oxidative stress in human TIG3 cells assessed as increase in cell survival at 3 uM pretreated with H2O2 for 2 hrs followed by compound addition measured after 2 days by crystal violet staining based assay; format: functional

CC1=C(CO)C(=O)O[C@@H]([C@@H](C)[C@H]2CC[C@H]3[C@@H]4C[C@H]5O[C@]56[C@@H](O)C=CC(=O)[C@]6(C)[C@H]4CC[C@]23C)C1 [WITHAFERIN A]
Activity [1]: Active
Activity [2]: inactive
Activity [3]: Toxic
Activity [4]: Toxic
Activity [5]: Toxic
Activity [6]: Toxic
Activity [7]: Toxic
Activity [8]: inactive
Activity [9]: Toxic
Activity [10]: inactive
Activity [11]: Active
Activity [12]: Toxic
Activity [13]: inactive
Activity [14]: Toxic
Activity [15]: inactive
Activity [16]: 90%
Activity [17]: Active
Activity [18]: Active
Activity [19]: Toxic
Activity [20]: Toxic
Activity [21]: Active
Activity [22]: 90%
Activity [23]: Active
Activity [24]: Toxic
Activity [25]: Toxic
Activity [26]: inactive
Activity [27]: Toxic
Activity [28]: Toxic
Activity [29]: Toxic
Activity [30]: inactive
